pIC50, pKi: −log10 of the molar value.
Columns and labels:
[1] = target: Disintegrin and metalloproteinase domain-containing protein 17 (Sus scrofa, UniProt O77636)
Homo sapiens [2] = species: Homo sapiens; experiment: Inhibition of TNF-alpha release in LPS-stimulated human whole blood assay(WBA); format: functional, organism-based
Outline: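 Human whole blood stimulated with LPS; inhibition of TNF-alpha release measured in blood from three separate donors.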

Interstitial collagenase [3] = target: T1, Interstitial collagenase (Homo sapiens, UniProt P03956); experiment: Inhibition of matrix metalloprotease-1
T1 sequence (P03956 whole entry): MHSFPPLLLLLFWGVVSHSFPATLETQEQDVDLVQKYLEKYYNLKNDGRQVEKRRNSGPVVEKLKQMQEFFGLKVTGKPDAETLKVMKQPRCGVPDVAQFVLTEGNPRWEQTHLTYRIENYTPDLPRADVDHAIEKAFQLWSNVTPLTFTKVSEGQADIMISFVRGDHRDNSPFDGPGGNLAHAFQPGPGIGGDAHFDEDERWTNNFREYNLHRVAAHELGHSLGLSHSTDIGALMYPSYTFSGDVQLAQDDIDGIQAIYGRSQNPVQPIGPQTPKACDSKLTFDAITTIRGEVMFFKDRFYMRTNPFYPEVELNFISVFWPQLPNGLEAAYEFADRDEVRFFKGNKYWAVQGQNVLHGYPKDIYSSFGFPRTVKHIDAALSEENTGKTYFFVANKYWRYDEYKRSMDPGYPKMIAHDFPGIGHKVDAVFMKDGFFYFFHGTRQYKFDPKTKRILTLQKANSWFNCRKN

[4] = target: Matrix metalloproteinase-9 (Homo sapiens, UniProt P14780); experiment: Inhibition of human matrix metalloprotease-9
[5] = target: 72 kDa type IV collagenase (Homo sapiens, UniProt P08253)
Homo sapiens [6] = species: Homo sapiens; experiment: Binding affinity against human serum protein; format: functional
Outline: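 Binding to human serum proteins, reported as the mean percentage of compound bound across three determinations.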

Interstitial collagenase [7] = target: T1, Interstitial collagenase; experiment: Inhibition of human matrix metalloprotease-1
[8] = target: Matrix metalloproteinase-15 (Homo sapiens, UniProt P51511); experiment: Inhibition of matrix metalloprotease-15
Collagenase 3 = Collagenase 3 (Homo sapiens, UniProt P45452); experiment: Inhibition of matrix metalloprotease-13
[9] = target: Matrix metalloproteinase-14 (Homo sapiens, UniProt P50281); experiment: Inhibition of matrix metalloprotease-14
[10] = target: Macrophage metalloelastase (Homo sapiens, UniProt P39900); experiment: Inhibition of matrix metalloprotease-12
Neutrophil collagenase = Neutrophil collagenase (Homo sapiens, UniProt P22894); experiment: Inhibition of matrix metalloprotease-8
Stromelysin-2 = Stromelysin-2 (Homo sapiens, UniProt P09238); experiment: Inhibition of matrix metalloprotease-10
Stromelysin-1 = Stromelysin-1 (Homo sapiens, UniProt P08254); experiment: Inhibition of matrix metalloprotease-3
[11] = target: Matrix metalloproteinase-16 (Homo sapiens, UniProt P51512); experiment: Inhibition of matrix metalloprotease-16
Matrilysin = target: T2, Matrilysin (Homo sapiens, UniProt P09237); experiment: Inhibition of matrix metalloprotease-7
T2 sequence (P09237 whole entry): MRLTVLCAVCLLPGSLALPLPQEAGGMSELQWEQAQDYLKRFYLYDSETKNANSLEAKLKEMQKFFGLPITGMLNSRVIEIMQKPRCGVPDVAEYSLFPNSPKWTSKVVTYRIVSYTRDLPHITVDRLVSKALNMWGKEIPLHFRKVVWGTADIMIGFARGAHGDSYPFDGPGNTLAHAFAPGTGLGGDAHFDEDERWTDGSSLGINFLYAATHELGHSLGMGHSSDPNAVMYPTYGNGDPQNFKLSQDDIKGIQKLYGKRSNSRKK

Sequence of Stromelysin-1 (P08254 whole entry): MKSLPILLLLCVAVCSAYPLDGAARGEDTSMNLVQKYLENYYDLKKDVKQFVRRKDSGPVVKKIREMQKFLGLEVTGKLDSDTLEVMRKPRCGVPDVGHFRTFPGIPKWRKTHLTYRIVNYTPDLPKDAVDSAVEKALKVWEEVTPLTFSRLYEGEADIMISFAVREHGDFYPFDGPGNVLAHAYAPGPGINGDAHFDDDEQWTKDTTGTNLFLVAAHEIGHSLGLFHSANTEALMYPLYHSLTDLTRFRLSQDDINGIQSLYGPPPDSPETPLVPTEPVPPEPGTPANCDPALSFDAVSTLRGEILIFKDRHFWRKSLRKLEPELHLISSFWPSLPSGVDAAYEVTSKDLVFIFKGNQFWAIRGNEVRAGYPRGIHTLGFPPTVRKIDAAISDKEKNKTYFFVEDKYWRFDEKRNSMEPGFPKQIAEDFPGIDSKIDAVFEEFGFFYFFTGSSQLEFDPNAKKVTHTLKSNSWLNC
Sequence of Stromelysin-2 (P09238 whole entry): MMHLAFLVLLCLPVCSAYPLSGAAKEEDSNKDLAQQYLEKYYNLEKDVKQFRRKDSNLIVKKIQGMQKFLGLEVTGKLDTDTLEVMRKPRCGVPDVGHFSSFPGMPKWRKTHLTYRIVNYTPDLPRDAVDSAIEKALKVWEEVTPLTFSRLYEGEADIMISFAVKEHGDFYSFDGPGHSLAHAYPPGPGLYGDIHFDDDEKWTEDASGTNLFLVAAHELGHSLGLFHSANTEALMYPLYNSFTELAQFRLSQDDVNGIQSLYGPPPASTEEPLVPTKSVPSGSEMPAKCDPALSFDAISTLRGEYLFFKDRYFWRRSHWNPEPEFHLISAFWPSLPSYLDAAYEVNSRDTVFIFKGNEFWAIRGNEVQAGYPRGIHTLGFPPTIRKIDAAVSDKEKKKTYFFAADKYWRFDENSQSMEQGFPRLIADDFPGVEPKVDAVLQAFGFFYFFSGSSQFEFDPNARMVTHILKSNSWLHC
Sequence of Neutrophil collagenase (P22894 whole entry): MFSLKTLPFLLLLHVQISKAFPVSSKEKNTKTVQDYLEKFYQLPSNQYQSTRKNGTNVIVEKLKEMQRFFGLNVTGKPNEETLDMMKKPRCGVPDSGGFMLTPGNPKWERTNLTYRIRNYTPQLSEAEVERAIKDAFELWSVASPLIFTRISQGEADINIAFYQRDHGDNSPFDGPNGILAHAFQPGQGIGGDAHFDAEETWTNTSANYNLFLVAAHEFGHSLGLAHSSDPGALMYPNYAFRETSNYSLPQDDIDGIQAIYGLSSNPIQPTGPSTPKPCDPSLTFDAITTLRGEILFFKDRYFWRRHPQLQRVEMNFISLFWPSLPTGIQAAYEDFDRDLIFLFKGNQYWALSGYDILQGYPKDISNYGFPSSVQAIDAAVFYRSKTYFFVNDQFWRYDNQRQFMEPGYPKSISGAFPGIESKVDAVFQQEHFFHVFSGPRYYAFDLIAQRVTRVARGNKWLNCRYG
Sequence of 72 kDa type IV collagenase (P08253 whole entry): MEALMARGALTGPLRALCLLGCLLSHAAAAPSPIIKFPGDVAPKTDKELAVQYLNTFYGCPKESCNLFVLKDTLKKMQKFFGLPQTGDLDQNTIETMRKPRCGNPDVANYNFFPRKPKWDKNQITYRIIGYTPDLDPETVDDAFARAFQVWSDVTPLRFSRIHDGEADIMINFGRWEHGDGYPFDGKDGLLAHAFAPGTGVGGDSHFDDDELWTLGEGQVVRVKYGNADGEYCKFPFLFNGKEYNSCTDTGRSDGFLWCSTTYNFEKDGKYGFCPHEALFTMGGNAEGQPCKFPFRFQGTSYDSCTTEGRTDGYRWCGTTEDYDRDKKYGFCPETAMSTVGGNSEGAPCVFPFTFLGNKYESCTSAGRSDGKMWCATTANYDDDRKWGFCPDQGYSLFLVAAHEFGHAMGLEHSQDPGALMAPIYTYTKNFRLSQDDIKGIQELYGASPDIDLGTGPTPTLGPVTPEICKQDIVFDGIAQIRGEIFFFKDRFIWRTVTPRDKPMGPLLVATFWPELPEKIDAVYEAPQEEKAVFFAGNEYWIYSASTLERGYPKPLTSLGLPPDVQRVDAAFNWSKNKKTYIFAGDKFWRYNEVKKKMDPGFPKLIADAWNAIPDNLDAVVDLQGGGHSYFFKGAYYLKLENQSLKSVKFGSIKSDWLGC
Sequence of Disintegrin and metalloproteinase domain-containing protein 17 (O77636 whole entry, the tested form may be a part): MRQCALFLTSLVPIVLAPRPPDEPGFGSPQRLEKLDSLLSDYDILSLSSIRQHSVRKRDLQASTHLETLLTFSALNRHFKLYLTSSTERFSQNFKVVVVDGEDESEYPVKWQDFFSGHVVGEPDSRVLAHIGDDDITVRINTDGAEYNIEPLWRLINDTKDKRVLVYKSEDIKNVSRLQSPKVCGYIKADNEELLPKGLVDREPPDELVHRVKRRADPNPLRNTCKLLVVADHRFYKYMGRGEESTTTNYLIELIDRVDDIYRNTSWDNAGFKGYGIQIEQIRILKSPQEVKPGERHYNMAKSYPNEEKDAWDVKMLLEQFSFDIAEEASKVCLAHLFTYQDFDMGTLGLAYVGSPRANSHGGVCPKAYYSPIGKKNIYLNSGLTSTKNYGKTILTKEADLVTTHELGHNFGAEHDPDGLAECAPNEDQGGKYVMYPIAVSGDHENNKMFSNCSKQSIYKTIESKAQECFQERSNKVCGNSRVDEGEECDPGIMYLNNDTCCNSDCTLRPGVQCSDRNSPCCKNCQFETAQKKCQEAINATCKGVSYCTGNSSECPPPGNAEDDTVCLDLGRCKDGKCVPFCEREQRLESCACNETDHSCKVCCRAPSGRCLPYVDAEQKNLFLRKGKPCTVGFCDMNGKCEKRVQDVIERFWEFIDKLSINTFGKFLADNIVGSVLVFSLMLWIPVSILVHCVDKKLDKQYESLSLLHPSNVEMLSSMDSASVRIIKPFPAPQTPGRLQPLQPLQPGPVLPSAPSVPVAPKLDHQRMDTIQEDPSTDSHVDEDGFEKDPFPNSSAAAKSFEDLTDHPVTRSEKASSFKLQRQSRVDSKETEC
Sequence of Macrophage metalloelastase (P39900 whole entry): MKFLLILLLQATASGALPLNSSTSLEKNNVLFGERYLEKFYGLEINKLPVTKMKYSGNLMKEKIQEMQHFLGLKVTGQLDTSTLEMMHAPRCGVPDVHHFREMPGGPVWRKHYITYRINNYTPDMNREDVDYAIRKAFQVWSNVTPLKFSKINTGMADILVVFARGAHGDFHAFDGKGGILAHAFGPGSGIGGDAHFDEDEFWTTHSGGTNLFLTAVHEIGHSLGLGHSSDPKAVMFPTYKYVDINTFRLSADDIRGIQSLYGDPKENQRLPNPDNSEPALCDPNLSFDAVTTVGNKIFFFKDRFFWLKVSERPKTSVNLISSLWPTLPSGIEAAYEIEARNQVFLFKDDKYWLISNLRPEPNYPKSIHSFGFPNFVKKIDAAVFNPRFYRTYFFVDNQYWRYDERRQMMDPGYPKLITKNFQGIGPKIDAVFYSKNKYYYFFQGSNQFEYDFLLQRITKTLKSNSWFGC
Sequence of Matrix metalloproteinase-9 (P14780 whole entry): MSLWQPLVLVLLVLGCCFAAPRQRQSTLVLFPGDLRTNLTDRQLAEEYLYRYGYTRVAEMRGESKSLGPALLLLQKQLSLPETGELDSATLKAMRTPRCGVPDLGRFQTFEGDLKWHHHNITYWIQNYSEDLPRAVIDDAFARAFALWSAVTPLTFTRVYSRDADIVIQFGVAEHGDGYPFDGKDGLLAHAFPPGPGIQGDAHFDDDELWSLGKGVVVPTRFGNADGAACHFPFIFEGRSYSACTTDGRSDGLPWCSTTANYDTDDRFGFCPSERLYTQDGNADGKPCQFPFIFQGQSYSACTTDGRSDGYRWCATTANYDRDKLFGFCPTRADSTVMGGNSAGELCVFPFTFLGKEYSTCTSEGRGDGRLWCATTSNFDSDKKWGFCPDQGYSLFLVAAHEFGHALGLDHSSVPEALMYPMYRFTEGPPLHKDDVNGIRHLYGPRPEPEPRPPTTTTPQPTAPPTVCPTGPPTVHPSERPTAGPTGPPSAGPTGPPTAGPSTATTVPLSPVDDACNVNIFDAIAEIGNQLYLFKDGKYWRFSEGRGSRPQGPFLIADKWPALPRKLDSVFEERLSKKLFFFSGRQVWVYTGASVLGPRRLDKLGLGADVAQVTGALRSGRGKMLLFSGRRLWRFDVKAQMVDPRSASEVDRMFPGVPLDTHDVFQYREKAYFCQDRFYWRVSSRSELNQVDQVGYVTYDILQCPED
Sequence of Matrix metalloproteinase-15 (P51511 whole entry): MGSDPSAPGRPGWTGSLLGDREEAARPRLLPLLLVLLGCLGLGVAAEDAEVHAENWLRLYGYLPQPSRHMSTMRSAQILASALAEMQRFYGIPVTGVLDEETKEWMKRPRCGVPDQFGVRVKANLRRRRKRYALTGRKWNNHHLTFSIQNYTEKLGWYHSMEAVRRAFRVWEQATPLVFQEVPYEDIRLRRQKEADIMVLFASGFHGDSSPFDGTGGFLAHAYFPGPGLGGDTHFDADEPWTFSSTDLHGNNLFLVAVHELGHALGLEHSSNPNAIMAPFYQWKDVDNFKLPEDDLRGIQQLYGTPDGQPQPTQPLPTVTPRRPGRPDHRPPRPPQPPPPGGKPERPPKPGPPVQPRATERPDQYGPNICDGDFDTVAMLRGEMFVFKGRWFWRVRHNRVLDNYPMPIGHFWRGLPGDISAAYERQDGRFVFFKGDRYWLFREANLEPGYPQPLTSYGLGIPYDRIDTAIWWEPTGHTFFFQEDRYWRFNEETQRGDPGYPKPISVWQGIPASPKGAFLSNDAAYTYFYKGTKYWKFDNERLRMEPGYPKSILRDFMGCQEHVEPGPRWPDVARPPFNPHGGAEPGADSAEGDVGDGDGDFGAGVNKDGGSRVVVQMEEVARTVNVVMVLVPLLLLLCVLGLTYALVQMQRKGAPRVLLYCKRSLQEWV

SMILES | pKi [1] | pIC50 (Homo sapiens [2]) | pKi (Interstitial collagenase [3]) | pKi [4] | pKi [5] | Bound (Homo sapiens [6]) [%] | pKi (Interstitial collagenase [7]) | pKi [8] | pKi (Collagenase 3) | pKi [9] | pKi [10] | pKi (Neutrophil collagenase) | pKi (Stromelysin-2) | pKi (Stromelysin-1) | pKi [11] | pKi (Matrilysin)
O=C1NCCCC[C@@H](C(=O)NCC(=O)N2CCNCC2)NC(=O)[C@H](Cc2ccc(-c3cccc(C(F)(F)F)c3)cc2)[C@@H](C(=O)NO)CCCO1 | 8.43 | 6.92 | < 5.70 | 7.04 | 7.96 | 29 |  |  |  |  |  |  |  |  |  | 
O=C1NCCCC[C@@H](C(=O)NCC(=O)N2CCOCC2)NC(=O)[C@H](Cc2ccc(-c3cc(Cl)cc(Cl)c3)cc2)[C@@H](C(=O)NO)CCCO1 | 8.55 | 6.64 | < 5.70 | 6.74 | 7.30 | 83 |  |  |  |  |  |  |  |  |  | 
CNC(=O)CNC(=O)[C@@H]1CCCCNC(=O)OCCC[C@H](C(=O)NO)[C@@H](Cc2ccc(-c3ccccc3C(F)(F)F)cc2)C(=O)N1 | 8.42 | 6.42 | < 5.70 | 5.93 | 6.35 | 33 |  |  |  |  |  |  |  |  |  | 
O=C1NCCCC[C@@H](C(=O)NCC(=O)N2CCOCC2)NC(=O)[C@H](Cc2ccc(-c3c(F)cccc3F)cc2)[C@@H](C(=O)NO)CCCO1 | 8.20 | 5.43 |  | 7.68 | 9.19 | 25 | < 5.70 |  |  |  |  |  |  |  |  | 
CC(C)C[C@H]1C(=O)N[C@H](C(=O)NCC(=O)N2CCOCC2)CCCCNC(=O)OCCC[C@@H]1C(=O)NO |  |  |  |  |  | 1 |  |  |  |  |  |  |  |  |  | 
NC(=O)CNC(=O)[C@@H]1CCCCNC(=O)OCCC[C@H](C(=O)NO)[C@@H](Cc2ccc(-c3ccccc3C(F)(F)F)cc2)C(=O)N1 | 8.82 | 6.74 | < 5.70 | < 5.70 | 5.73 |  |  | < 5.70 | 6.35 | < 5.70 | < 5.70 | 6.37 | < 5.70 | < 5.70 | < 5.70 | 5.87
O=C1NCCCC[C@@H](C(=O)NCC(=O)N2CCOCC2)NC(=O)[C@H](Cc2ccc(-c3ccccc3C(F)(F)F)cc2)[C@@H](C(=O)NO)CCCO1 | 8.55 | 7.15 | < 5.70 | < 5.70 | < 5.70 | 55 |  | < 5.70 | 6.19 | < 5.70 | < 5.70 | 6.90 | < 5.70 | < 5.70 | < 5.70 | 6.08
CS(=O)(=O)c1ccccc1-c1ccc(C[C@H]2C(=O)N[C@H](C(=O)NCC(=O)N3CCOCC3)CCCCNC(=O)OCCC[C@@H]2C(=O)NO)cc1 | 8.19 | 6.39 | < 5.70 | < 5.70 | < 5.70 | 5 |  |  |  |  |  |  |  |  |  | 
O=C1NCCCC[C@@H](C(=O)NCC(=O)N2CCNCC2)NC(=O)[C@H](Cc2ccc(-c3ccccc3C(F)(F)F)cc2)[C@@H](C(=O)NO)CCCO1 | 8.77 | 7.22 | < 5.70 | 5.75 | 6.15 | 36 |  | < 5.70 | 7.30 | < 5.70 | 6.41 | 6.17 | < 5.70 | 6.24 | < 5.70 | 6.75
O=C1NCCCC[C@@H](C(=O)NCC(=O)N2CCNCC2)NC(=O)[C@H](Cc2ccc(-c3cc(C(F)(F)F)cc(C(F)(F)F)c3)cc2)[C@@H](C(=O)NO)CCCO1 | 8.34 | 6.74 | < 5.70 | < 5.70 | < 5.70 | 71 |  | < 5.70 | < 5.70 | < 5.70 | 7.46 | 6.57 | < 5.70 | < 5.70 | < 5.70 | < 5.70

— ChEMBL document CHEMBL1134694, “Discovery of macrocyclic hydroxamic acids containing biphenylmethyl derivatives at P1', a series of selective TNF-alpha converting enzyme inhibitors with potent cellular activity in the inhibition of TNF-alpha release” (J Med Chem, 2001)
